{
  "source": "ChEMBL document CHEMBL1122967",
  "about": "(J Med Chem, 1985)",
  "type_in_all_cases": "ADME, organism-based",
  "conditions_in_all_cases": "in vivo",
  "key": {"[1]": {"test_system": "Rattus norvegicus", "assay": "Distribution of [125I]AC in cerebellum after intravenous administration in rat after 1hour, expressed as percent dose/gram", "method_in_brief": "(§1)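 Rats received the radioiodinated ligand intravenously and were killed with ether at 1 h or 2 h (six per time point). Organs and brain regions (striatum, cerebellum, thalamus, rest of brain) were sampled and counted. Uptake was calculated as percent injected dose per gram tissue, reported ± SD. The striatum/cerebellum ratio was taken from the regional uptake values.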"}, "[2]": {"organism": "Rattus norvegicus", "assay": "Ratio of striatum/cerebellum distribution in rat after 1 hr", "method_in_brief": "as §1"}, "[3]": {"test_system": "Rattus norvegicus", "assay": "Distribution of [125I]AC in heart after intravenous administration in rat after 1hour, expressed as percent dose/gram", "method_in_brief": "as §1"}, "[4]": {"test_system": "Rattus norvegicus", "assay": "Distribution of [125I]AC in thalamus after intravenous administration in rat after 2hours, expressed as percent dose/gram", "method_in_brief": "as §1"}, "[5]": {"test_system": "Rattus norvegicus", "assay": "Distribution of [125I]-AC in blood after intravenous administration in rat after 2hours, expressed as percent dose/gram", "method_in_brief": "as §1"}, "[6]": {"test_system": "Rattus norvegicus", "assay": "Distribution of [125I]AC in striatum after intravenous administration in rat after 2hours, expressed as percent dose/gram", "method_in_brief": "as §1"}, "[7]": {"test_system": "Rattus norvegicus", "assay": "Distribution of [125I]AC in rest of the brain after intravenous administration in rat after 2hours, expressed as percent dose/gram", "method_in_brief": "as §1"}, "[8]": {"test_system": "Rattus norvegicus", "assay": "Distribution of [125I]AC in striatum after intravenous administration in rat after 1hour, expressed as percent dose/gram", "method_in_brief": "as §1"}, "[9]": {"test_system": "Rattus norvegicus", "assay": "Distribution of [125I]AC in blood after intravenous administration in rat after 1hour, expressed as percent dose/gram", "method_in_brief": "as §1"}, "[10]": {"test_system": "Rattus norvegicus", "assay": "Distribution of [125I]-AC in thalamus after intravenous administration in rat after 1hour, expressed as percent dose/gram", "method_in_brief": "as §1"}, "[11]": {"test_system": "Rattus norvegicus", "assay": "Distribution of [125I]-AC in cerebellum after intravenous administration in rat after 2hours, expressed as percent dose/gram", "method_in_brief": "as §1"}, "[12]": {"test_system": "Rattus norvegicus", "assay": "Distribution of [125I]-AC in heart after intravenous administration in rat after 2hours, expressed as percent dose/gram", "method_in_brief": "as §1"}, "[13]": {"test_system": "Rattus norvegicus", "assay": "Distribution of [125I]AC in rest of the brain after intravenous administration in rat after 1hour, expressed as percent dose/gram", "method_in_brief": "as §1"}, "[14]": {"organism": "Rattus norvegicus", "assay": "Ratio of striatum/cerebellum distribution in rat after 2 hr", "method_in_brief": "as §1"}, "[15]": {"test_system": "Rattus norvegicus", "assay": "Distribution of [125I]iodoclebopride in striatum after intravenous administration in rat after 2hours, expressed as percent dose/gram", "method_in_brief": "as §1"}, "[16]": {"test_system": "Rattus norvegicus", "assay": "Distribution of [125I]iodoclebopride in cerebellum after intravenous administration in rat after 2hours, expressed as percent dose/gram", "method_in_brief": "as §1"}, "[17]": {"test_system": "Rattus norvegicus", "assay": "Distribution of [125I]iodoclebopride in thalamus after intravenous administration in rat after 2hours, expressed as percent dose/gram", "method_in_brief": "as §1"}, "[18]": {"test_system": "Rattus norvegicus", "assay": "Distribution of [125I]iodoclebopride in cerebellum after intravenous administration in rat after 1hour, expressed as percent dose/gram", "method_in_brief": "as §1"}, "[19]": {"test_system": "Rattus norvegicus", "assay": "Distribution of [125I]Iodoclebopride in rest of the brain after intravenous administration in rat after 2hours, expressed as percent dose/gram", "method_in_brief": "as §1"}, "[20]": {"test_system": "Rattus norvegicus", "assay": "Distribution of [125I]iodoclebopride in striatum after intravenous administration in rat after 1hour, expressed as percent dose/gram", "method_in_brief": "as §1"}, "[21]": {"test_system": "Rattus norvegicus", "assay": "Distribution of [125I]iodoclebopride in heart after intravenous administration in rat after 1hour, expressed as percent dose/gram", "method_in_brief": "as §1"}, "[22]": {"test_system": "Rattus norvegicus", "assay": "Distribution of [125I]iodoclebopride in blood after intravenous administration in rat after 1hour, expressed as percent dose/gram", "method_in_brief": "as §1"}, "[23]": {"test_system": "Rattus norvegicus", "assay": "Distribution of [125I]iodoclebopride in heart after intravenous administration in rat after 2hours, expressed as percent dose/gram", "method_in_brief": "as §1"}, "[24]": {"test_system": "Rattus norvegicus", "assay": "Distribution of [125I]Iodoclebopride in rest of the brain after intravenous administration in rat after 1hour, expressed as percent dose/gram", "method_in_brief": "as §1"}, "[25]": {"test_system": "Rattus norvegicus", "assay": "Distribution of [125I]iodoclebopride in blood after intravenous administration in rat after 2hours, expressed as percent dose/gram", "method_in_brief": "as §1"}, "[26]": {"test_system": "Rattus norvegicus", "assay": "Distribution of [125I]iodoclebopride in thalamus after intravenous administration in rat after 1hour, expressed as percent dose/gram", "method_in_brief": "as §1"}},
  "data": [
    {"compound": "COc1cc(N)c(I)cc1C(=O)NC1CCN(Cc2ccccc2)CC1", "values": [
      {"measurement": "Tissue distribution", "setting": "[1]", "value": 0.26, "unit": "%"},
      {"measurement": "Ratio", "setting": "[2]", "value": 1.92},
      {"measurement": "Tissue distribution", "setting": "[3]", "value": 0.35, "unit": "%"},
      {"measurement": "Tissue distribution", "setting": "[4]", "value": 0.22, "unit": "%"},
      {"measurement": "Tissue distribution", "setting": "[5]", "value": 0.29, "unit": "%"},
      {"measurement": "Tissue distribution", "setting": "[6]", "value": 0.38, "unit": "%"},
      {"measurement": "Tissue distribution", "setting": "[7]", "value": 0.16, "unit": "%"},
      {"measurement": "Tissue distribution", "setting": "[8]", "value": 0.5, "unit": "%"},
      {"measurement": "Tissue distribution", "setting": "[9]", "value": 0.33, "unit": "%"},
      {"measurement": "Tissue distribution", "setting": "[10]", "value": 0.27, "unit": "%"},
      {"measurement": "Tissue distribution", "setting": "[11]", "value": 0.23, "unit": "%"},
      {"measurement": "Tissue distribution", "setting": "[12]", "value": 0.3, "unit": "%"},
      {"measurement": "Tissue distribution", "setting": "[13]", "value": 0.18, "unit": "%"},
      {"measurement": "Ratio", "setting": "[14]", "value": 1.65}
    ]},
    {"compound": "COc1cc(N=[N+]=[N-])c(I)cc1C(=O)NC1CCN(Cc2ccccc2)CC1", "note": "[IODOAZIDOCLEBOPRIDE]", "values": [
      {"measurement": "Tissue distribution", "setting": "[15]", "value": 2.52, "unit": "%"},
      {"measurement": "Ratio", "setting": "[2]", "value": 2.23},
      {"measurement": "Tissue distribution", "setting": "[16]", "value": 1.06, "unit": "%"},
      {"measurement": "Tissue distribution", "setting": "[17]", "value": 1.12, "unit": "%"},
      {"measurement": "Tissue distribution", "setting": "[18]", "value": 1.13, "unit": "%"},
      {"measurement": "Tissue distribution", "setting": "[19]", "value": 0.73, "unit": "%"},
      {"measurement": "Tissue distribution", "setting": "[20]", "value": 2.52, "unit": "%"},
      {"measurement": "Tissue distribution", "setting": "[21]", "value": 1.61, "unit": "%"},
      {"measurement": "Tissue distribution", "setting": "[22]", "value": 0.32, "unit": "%"},
      {"measurement": "Tissue distribution", "setting": "[23]", "value": 1.34, "unit": "%"},
      {"measurement": "Tissue distribution", "setting": "[24]", "value": 0.78, "unit": "%"},
      {"measurement": "Tissue distribution", "setting": "[25]", "value": 0.34, "unit": "%"},
      {"measurement": "Ratio", "setting": "[14]", "value": 2.37},
      {"measurement": "Tissue distribution", "setting": "[26]", "value": 1.25, "unit": "%"}
    ]}
  ]
}
